Source: ChEMBL document CHEMBL1125155, “Preparation and anticonvulsant activity of a series of functionalized alpha-aromatic and alpha-heteroaromatic amino acids” (J Med Chem, 1990)

Tests used:
[1] = Neurological toxicity was determined using horizontal screen test in mice after intraperitoneal administration; assay type: organism-based; conditions: mouse, in vivo, ip
Method in brief: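 Male CF-1 mice, ip dosing in 30% PEG 400. Previously trained mice placed on a 13 × 13 cm no. 4 mesh wire screen on a vertical rod. Rod rotated 180°; failure to return to top within 1 min counted as impairment.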

[2] = tested on: Mus musculus; assay: Concentration required to inhibit seizures was determined in MES test after (ip) administration in mice; assay type: functional
Method in brief: (§1)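 Male CF-1 mice; compounds dissolved in 30% polyethylene glycol 400, given ip. Screening at 30, 100, 300 mg/kg, four mice per dose, tested at 0.5, 1 and 4 h for protection against maximal electroshock seizures.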

[3] = tested on: Mus musculus; assay: Concentration required to inhibit seizures was determined in MES test after (ip) administration in mice; Range is >25 to <100; assay type: functional; method in brief: as §1
[4] = Neurological toxicity was determined using horizontal screen test in mice after intraperitoneal administration; Range is >100 to <300; assay type: organism-based; conditions: mouse, in vivo, ip
[5] = tested on: Mus musculus; assay: Concentration required to inhibit seizures was determined in MES test after (ip) administration in mice; Range is >100 to <300; assay type: functional
[6] = Protective index (TD50/ED50) was determined; assay type: functional
Method in brief: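 Ratio of horizontal-screen TD50 to MES ED50, both ip in male CF-1 mice given in 30% PEG 400. Both values taken at time of peak anticonvulsant activity, each from a dose-response curve (10–12 or 12 mice per dose).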

## CC(=O)NC(C(=O)NCc1ccccc1)c1ccc2ccccc2c1 (configuration not stated)
[1]
  TD50: > 300 mg/kg
[2]
  ED50: > 300 mg/kg

## CC(=O)N[C@H](C(=O)NCc1ccccc1)c1ccco1
[1]
  TD50: > 200 mg/kg
[2]
  ED50: > 25 mg/kg

## CC(=O)N[C@@H](C)C(=O)NCc1ccccc1
[1]
  TD50: 841 mg/kg
[2]
  ED50: 548 mg/kg

## CC(=O)NC(C(=O)NCc1ccccc1)c1ccc(C)o1 (configuration not stated)
[1]
  TD50: 75.4 mg/kg

## CC(=O)NC(C(=O)NCc1c(F)cccc1F)c1ccco1 (configuration not stated)
[3]
  ED50: > 25 mg/kg

## CC(=O)NC(C(=O)NCc1ccccc1)c1cc(C)ccc1O (configuration not stated)
[2]
  ED50: > 300 mg/kg

## CC(=O)NC(C(=O)NCc1ccccc1)c1ccc(O)cc1 (configuration not stated)
[2]
  ED50: > 300 mg/kg

## CC(=O)NC(C(=O)NCc1ccccc1)c1cccs1 (configuration not stated)
[1]
  TD50: > 30 mg/kg

## CC(=O)N[C@@H](C(=O)NCc1ccccc1)c1ccccc1
[1]
  TD50: > 80 mg/kg
[2]
  ED50: 26.4 mg/kg

## CCC1(c2ccccc2)C(=O)NC(=O)NC1=O [PHENOBARBITAL]
[2]
  ED50: 21.8 mg/kg

## CC(=O)NC(C(=O)NCc1ccccc1)c1cc2ccccc2o1 (configuration not stated)
[4]
  TD50: > 100 mg/kg
[5]
  ED50: > 100 mg/kg

## CC(=O)N[C@H](C(=O)NCc1ccccc1)c1ccccc1
[1]
  TD50: > 100 mg/kg
[2]
  ED50: > 300 mg/kg

## CC(=O)NC(C(=O)NCc1ccccc1)c1cccn1C (configuration not stated)
[2]
  ED50: ~300 mg/kg

## CC(=O)NC(C(=O)NCc1ccccc1)c1ccccc1 (configuration not stated)
[1]
  TD50: > 40 mg/kg
[2]
  ED50: 32.1 mg/kg

## CC(=O)NC(C(=O)NCc1ccccc1)c1ccc[nH]1 (configuration not stated)
[1]
  TD50: > 30 mg/kg

## CC(=O)NC(C(=O)NCc1ccccc1)c1ccco1 (configuration not stated)
[1]
  TD50: ~40 mg/kg
[2]
  ED50: 10.3 mg/kg

## CC(=O)NC(C(=O)NCc1ccccc1)c1c[nH]c2ccccc12 (configuration not stated)
[1]
  TD50: < 300 mg/kg
[2]
  ED50: > 300 mg/kg

## CC(=O)NC(C(=O)NCc1ccc(F)cc1)c1ccco1 (configuration not stated)
[1]
  TD50: 144 mg/kg

## COc1ccc(C(NC(C)=O)C(=O)NCc2ccccc2)cc1 (configuration not stated)
[2]
  ED50: > 300 mg/kg

## CC(=O)N[C@@H](C(=O)NCc1ccccc1)c1ccco1
[1]
  TD50: 23.8 mg/kg
[2]
  ED50: 3.3 mg/kg
[6]
  Ratio: 7.2

## CC(=O)NC(C(=O)NCc1ccccc1)c1cc2ccccc2s1 (configuration not stated)
[4]
  TD50: > 100 mg/kg
[5]
  ED50: > 100 mg/kg

## CC(=O)N[C@H](C)C(=O)NCc1ccccc1
[1]
  TD50: 214 mg/kg
[2]
  ED50: 54.8 mg/kg

## CC(=O)NC(C(=O)NCc1ccccc1)c1ccsc1 (configuration not stated)
[1]
  TD50: > 100 mg/kg

## CC(=O)NC(C(=O)NCc1cccc(F)c1)c1ccco1 (configuration not stated)
[1]
  TD50: 136 mg/kg
